In the library only some 2.8% were active in any assay of this set; here they are far more common.
HTRA1 inh: blocks human HTRA1 serine peptidase. inhibition, % at 5.96 µM. 0.5% of 340,000 active. recombinant HTRA1, FP-rhodamine activity-based probe, fluorescence polarization. AID 504803; in the data active = inhibition above about 36%;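 note: 0% = enzyme with DMSO and 100% = wells lacking enzyme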
Target sequence (Q92743 whole entry, looked up): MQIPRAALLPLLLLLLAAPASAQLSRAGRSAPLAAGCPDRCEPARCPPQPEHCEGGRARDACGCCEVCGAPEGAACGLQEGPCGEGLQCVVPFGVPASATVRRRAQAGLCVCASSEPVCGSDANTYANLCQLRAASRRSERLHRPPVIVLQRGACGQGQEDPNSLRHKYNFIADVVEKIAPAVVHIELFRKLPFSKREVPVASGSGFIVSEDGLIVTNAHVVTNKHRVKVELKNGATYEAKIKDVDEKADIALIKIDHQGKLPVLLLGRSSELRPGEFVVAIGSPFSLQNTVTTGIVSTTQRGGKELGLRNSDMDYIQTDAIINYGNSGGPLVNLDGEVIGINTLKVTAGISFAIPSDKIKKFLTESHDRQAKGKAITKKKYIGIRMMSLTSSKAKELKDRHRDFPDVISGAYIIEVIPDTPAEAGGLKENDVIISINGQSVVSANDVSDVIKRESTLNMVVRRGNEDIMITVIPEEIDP
pPAFAH inh: pPAFAH (human) enzyme inhibition. Q13093. recombinant pPAFAH, FP-rhodamine probe fluorescence polarization. inhibition, % at 3.39 µM. 1.5% of 330,000 active;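 active = inhibition above the mean inhibition across the screen plus 3 SD, cut at about 25% in these data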;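 note: inhibitors block binding of the rhodamine activity-based probe so polarization drops; 0% = enzyme with DMSO and 100% = wells lacking pPAFAH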
PAFAH2 FP inh: PAFAH2 (human) inhibition | 0.99% of 340,000 active | inhibition, % at 3.39 µM | Q99487 | recombinant PAFAH2, FP-rhodamine activity probe, fluorescence polarization;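 active = inhibition above the mean over all tested compounds plus 3 SD, cut at about 30% in these data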;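 note: inhibitors block probe labeling of enzyme so polarization drops; 0% = enzyme with DMSO and 100% = wells lacking PAFAH2 protein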
ABHD4 inh: ABHD4 (mouse) inhibition, primary FP screen; Q8VD66; inhibition, % at 8.92 µM; 0.54% of 370,000 active; purified mABHD4, FP-Rh probe fluorescence polarization;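 active = inhibition exceeding the mean over every tested compound plus 3 SD, cut at about 30% in these data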;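 note: 0% = plate median of compound wells and 100% = S159A mutant with DMSO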
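Material: mouse ABHD4 enzyme, wild type; Benchmarks: S159A mutant high control, sample median low control; Buffer or medium: HEPES pH 7.0, NaCl, Pluronic buffer; Signal: fluorescence polarization; Read-out: percent inhibition of probe binding, normalized to plate controls; Timing: pre-incubation 45 min, probe exposure 60 min, at 25 °C; Dosing: 8.92 µM, single dose.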
PAFAH1B2 inh: blocks human PAF acetylhydrolase 1b catalytic subunit 2; P68402; recombinant PAFAH1B2, FP-rhodamine activity probe, fluorescence polarization; inhibition, % at 3.39 µM; 1.2% of 340,000 active; AID 492953;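 active = inhibition above the mean of all tested compounds plus 3 SD, cut at about 24% in these data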;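 note: 0% = enzyme with DMSO and 100% = wells lacking PAFAH1B2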
PAFAH1B3 FP inh: blocks human PAF acetylhydrolase 1B catalytic subunit 3. Q15102. recombinant PAFAH1B3, FP-rhodamine probe, fluorescence polarization. inhibition, % at 3.39 µM. 0.28% of 340,000 active. AID 492972;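 active = inhibition above the screen-wide average of all tested compounds plus 3 SD, cut at about 25% in these data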;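 note: 0% = enzyme with DMSO only and 100% = wells lacking PAFAH1B3 protein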
HTRA1 inh conf: confirmation of human HTRA1 inhibitors; inhibition, % at 5.96 µM; recombinant HTRA1, FP-rhodamine activity-based probe, fluorescence polarization; shares compounds with HTRA1 inh; AID 540248; 66% of 1,600 active;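 active = mean inhibition over three repeats above a set limit taken from the earlier primary screen, cut at about 37% in these data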;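 note: 0% = HTRA1 with DMSO and 100% = wells lacking HTRA1; inhibitors block probe binding so polarization drops and inhibition rises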
* hit, by the source's call; . = not tested or not shown; + = active, no number.

SMILES	HTRA1 inh	pPAFAH inh	PAFAH2 FP inh	ABHD4 inh	PAFAH1B2 inh	PAFAH1B3 FP inh	HTRA1 inh conf
COC(=O)N/N=C/c1ccc(-c2cc(Cl)ccc2Cl)o1	-17	5	5	-5	0	-3	.
Cc1ccc(-c2nnc(SCc3ccc([N+](=O)[O-])cc3)n2-c2ccccc2)cc1	.	.	.	2	.	.	.
Cc1cc2ccccc2n1CCNC(=O)COc1ccccc1	49*	11	1	11	3	-5	3
CC(C)C[C@H](NC1(C(=O)NCCc2c[nH]c3ccccc23)CCN(C)CC1)C(=O)NCCCc1ccccc1	.	.	.	10	.	.	.
Cc1ccc(N2CCN(/N=C/c3cccnc3)CC2)cc1	-1	.	-6	1	7	8	.
C=CCN1C(=O)c2[nH]nc(-c3ccccc3)c2C1c1ccc(C)cc1 (stereo unspecified)	.	.	.	-11	.	.	.
O=C(NNC(=O)c1ccccc1O)c1ccc(Cl)c(S(=O)(=O)N2CCc3ccccc32)c1	50*	30*	14	-26	1	4	50*
COC(=O)[C@]12C[C@H](CC(=O)N3CCCCC3)C(=O)N(Cc3ccco3)C1=C[C@H](C(C)(C)C)O[C@@H]2C	.	.	.	7	.	.	.
O=C1C=C[C@H]2CC[C@@H](O)[C@@H]1[C@@H]2Sc1ccccc1	.	.	.	6	.	.	.
CCCC(=O)NC(c1ccc(C(C)C)cc1)c1ccc2cccnc2c1O (stereo unspecified)	52*	24	3	12	8	10	54*
Oc1ccc(-c2csc(Nc3ncccn3)n2)cc1O	54*	.	7	14	1	4	59*
O=C(NCCCc1ccccc1)c1cccs1	2	0	5	-1	3	8	.
CC(=O)CC[C@H]1CC[C@]2(CCCN(C(=O)c3ccno3)C2)O1	.	.	.	0	.	.	.
CCCCC1=CC2=CC(=O)C(C)(OC(=O)C3CCCC3)C(=O)C2=CO1 (stereo unspecified)	39*	20	6	24	-1	10	44*
COc1cccc(CNc2ccc(N3CCCCC3)cc2)c1OC	59*	1	5	25	-1	5	7
Cc1cc2cc(CNC(=S)NCc3ccccc3)ccc2n1C	49*	6	9	14	-2	10	-16
N#C/C(=C/c1ccc(N2CCCCC2)o1)C(=O)Nc1ccc2ccccc2c1	37*	.	14	14	5	7	40*
CCc1ccc2c(c1)C1(NN=C(c3ccc(C)cc3)S1)C(=O)N2 (stereo unspecified)	37*	2	-3	-1	3	0	53*
Cc1ccc(C(=O)NC2CCCCN(C(C)C)C2=O)cc1 (stereo unspecified)	.	.	.	0	.	.	.
COc1ccc(C(NC(C)=O)c2cc(Cl)c3cccnc3c2O)cc1 (stereo unspecified)	70*	13	-1	7	7	9	80*
Cc1ccc2ccc(C(Nc3cccc(C(F)(F)F)c3)c3cccnc3)c(O)c2n1 (stereo unspecified)	54*	8	5	4	4	4	61*
O=S(=O)(O)c1cc(O)c(N=Nc2ccc(O)cc2O)c2ccccc12	78*	.	90*	-36	87*	90*	54*
Oc1cc(Nc2ccncc2)cc2cccnc12	43*	6	-4	-3	9	-1	37*
C=CCN1CCc2c(cc(O)c(O)c2Cl)C(c2ccccc2)C1 (stereo unspecified)	43*	2	3	14	1	16	70*
Cc1ccc(CCNC(=O)C2CCC(=O)N2Cc2ccc(F)cc2)cc1 (stereo unspecified)	6	0	-5	-3	15	3	.
SMILES	HTRA1 inh	pPAFAH inh	PAFAH2 FP inh	ABHD4 inh	PAFAH1B2 inh	PAFAH1B3 FP inh	HTRA1 inh conf
CN1CCC(N[C@@H](Cc2ccccc2)C(=O)NCC(c2ccccc2)c2ccccc2)(C(=O)NC2CCCCC2)CC1	.	.	.	8	.	.	.
Cc1cc2cc(CNC(=S)NC3CCCCC3)ccc2n1C	40*	4	1	6	5	7	-6
COc1cccc(/C=N/NC(=O)c2ccc(=O)n(C)c2)c1O	3	6	3	0	8	13	.
O=C1C=C(Nc2ccc(O)cc2)C(=O)c2ccccc21	37*	9	3	14	2	6	30
CCn1c(CSc2nnc3ccccn23)nc2cc(C(=O)O)ccc21	37*	26*	60*	40*	49*	44*	79*
NS(=O)(=O)c1ccc(-c2ccc(/C=N/NC(=O)c3ccccc3O)o2)cc1	8	4	-4	8	1	3	.
O=C(O)CCCN1C(=O)C2C3CC(C2C1=O)C1C(c2ccccc2)c2sc(=O)n(-c4ccccc4)c2SC31 (stereo unspecified)	0	18	13	8	5	-1	.
CCC(=O)NC(c1cc(Cl)c2cccnc2c1O)C(C)C (stereo unspecified)	53*	4	0	11	4	4	58*
COc1ccc(C(=O)CSc2nnc(-c3ccccc3)n2-c2ccc(Cl)cc2)cc1	.	.	.	-2	.	.	.
CCCCCCCCN1CCS(=O)(=O)N(Cc2ccc(Cl)cc2)C(C(=O)OC)C1 (stereo unspecified)	.	.	.	-5	.	.	.
CCOC(=O)N1CCc2c(sc(NC(C)=O)c2C(N)=O)C1	8	-6	-1	0	3	4	.
O=C(CCCN1C(=O)/C(=C/c2cccs2)SC1=S)NNC(=O)c1ccccc1O	57*	14	14	8	-3	10	72*
O=S(=O)(O)c1ccc(O)c2cc(Nc3ccccc3)ccc12	67*	.	89*	78*	58*	76*	44*
CC(=O)NC(c1ccc(Cl)cc1)c1ccc2cccnc2c1O (stereo unspecified)	46*	.	0	13	1	21	79*
O=C(COC(=O)c1cccs1)Nc1nc(-c2ccccc2)cs1	-12	2	9	-8	-4	3	.
CCC(=O)NC(c1cccs1)c1cc(Cl)c2cccnc2c1O (stereo unspecified)	54*	34*	-3	8	7	12	65*
CCOc1ccc(N=Cc2ccc(N(C)C)cc2)c(O)c1	57*	.	.	.	.	.	57*
CCn1c(CSc2n[nH]c(N)n2)nc2cc(C(=O)O)ccc21	43*	25*	52*	19	38*	36*	67*
Cc1ccc(-c2cc3nc(-c4ccco4)cc(N4CCN(Cc5ccoc5)CC4)n3n2)cc1	.	.	.	-20	.	.	.
CCOC(=O)c1c(C)oc2c(CC(=O)c3ccccc3)c(Cl)c(O)c(O)c12	46*	18	7	26	3	8	4
Cc1ccc(C)c(NC(=O)COc2coc(CN3CCc4ccccc43)cc2=O)c1	0	7	-1	3	1	6	.
COc1cccc(/C=C2\SC(=S)N(CCC(=O)NNC(=O)c3ccccc3OC)C2=O)c1	39*	8	7	3	3	3	33

High-throughput results deposited in PubChem BioAssay by The Scripps Research Institute Molecular Screening Center.
